Laboratory results reported in ChEMBL document CHEMBL3421533, “The Discovery of Orally Bioavailable Tyrosine Threonine Kinase (TTK) Inhibitors: 3-(4-(heterocyclyl)phenyl)-1H-indazole-5-carboxamides as Anticancer Agents” (J Med Chem, 2015).

Key:
Aurora kinase A [1] = biological target: T1, Aurora kinase A (Homo sapiens, UniProt O14965); test: Inhibition of recombinant AURKA (unknown origin) preincubated for 15 mins prior to ATP addition by FRET-based homogenous assay
T1 sequence (O14965 whole entry): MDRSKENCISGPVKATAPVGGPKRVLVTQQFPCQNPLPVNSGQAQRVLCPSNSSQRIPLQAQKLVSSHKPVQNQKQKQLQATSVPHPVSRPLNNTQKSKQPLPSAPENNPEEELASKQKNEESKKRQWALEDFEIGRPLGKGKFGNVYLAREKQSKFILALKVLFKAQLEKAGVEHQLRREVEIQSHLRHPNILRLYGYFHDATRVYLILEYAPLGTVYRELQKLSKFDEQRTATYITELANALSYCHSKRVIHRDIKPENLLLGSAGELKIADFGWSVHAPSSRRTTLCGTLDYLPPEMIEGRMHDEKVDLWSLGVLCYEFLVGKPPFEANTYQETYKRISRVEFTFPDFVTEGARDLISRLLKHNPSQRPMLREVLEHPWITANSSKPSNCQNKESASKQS

[2] = Half life in Sprague-Dawley rat at 1 mg/kg, iv by LC-MS/MS analysis; format: ADME, organism-based; design: dose 1 mg/kg, route intravenous; settings: in vivo
[3] = AUCinfinity in Sprague-Dawley rat at 5 mg/kg, po by LC-MS/MS analysis; format: ADME, organism-based; design: time infinity, dose 5 mg/kg, route oral; settings: plasma
[4] = Oral bioavailability in Sprague-Dawley rat at 5 mg/kg by LC-MS/MS analysis; format: ADME, organism-based; settings: in vivo
[5] = Half life in iv dosed dog; format: ADME, organism-based, Canis lupus familiaris; settings: in vivo
[6] = Antitumor activity against human HCT116 cells xenografted in athymic CD1 nude mouse assessed as tumor growth inhibition at 35 mg/kg, po qd administered for 21 days measured 3 times per week during compound dosing relative to vehicle-treated control; format: functional; settings: HCT-116, 504 h, read-out: TGI
Outline: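 HCT116 cells (5 million) were injected subcutaneously into the right flank of 6–8 week old female athymic CD-1 nude mice. At a mean tumor volume of 80–120 mm³, mice were randomized (n = 8). Tumors were measured three times weekly, volume x²y/2, and TGI was taken against vehicle.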

MDA-MB-468 = test: Antitumor activity against human MDA-MB-468 cells xenografted in CB-17 SCID mouse assessed as tumor growth inhibition at 30 mg/kg, po qd administered for 21 days measured 3 times per week during compound dosing relative to vehicle-treated control; format: functional; settings: MDA-MB-468, 504 h, read-out: TGI
Outline: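 Groups (n = 5) were randomized at a mean tumor volume of 80–120 mm³. Oral daily dosing for 21 days in 10% NMP/40% PEG400/50% DI water, top dose 30 mg/kg. Tumors were measured three times weekly, volume x²y/2, and TGI was computed against vehicle.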

[7] = biological target: Mast/stem cell growth factor receptor Kit (Homo sapiens, UniProt P10721, V560G); test: Inhibition of human cKit V560G mutant by millipore radiometric assay
Sequence of Mast/stem cell growth factor receptor Kit (P10721 26-976 V560G limits assumed): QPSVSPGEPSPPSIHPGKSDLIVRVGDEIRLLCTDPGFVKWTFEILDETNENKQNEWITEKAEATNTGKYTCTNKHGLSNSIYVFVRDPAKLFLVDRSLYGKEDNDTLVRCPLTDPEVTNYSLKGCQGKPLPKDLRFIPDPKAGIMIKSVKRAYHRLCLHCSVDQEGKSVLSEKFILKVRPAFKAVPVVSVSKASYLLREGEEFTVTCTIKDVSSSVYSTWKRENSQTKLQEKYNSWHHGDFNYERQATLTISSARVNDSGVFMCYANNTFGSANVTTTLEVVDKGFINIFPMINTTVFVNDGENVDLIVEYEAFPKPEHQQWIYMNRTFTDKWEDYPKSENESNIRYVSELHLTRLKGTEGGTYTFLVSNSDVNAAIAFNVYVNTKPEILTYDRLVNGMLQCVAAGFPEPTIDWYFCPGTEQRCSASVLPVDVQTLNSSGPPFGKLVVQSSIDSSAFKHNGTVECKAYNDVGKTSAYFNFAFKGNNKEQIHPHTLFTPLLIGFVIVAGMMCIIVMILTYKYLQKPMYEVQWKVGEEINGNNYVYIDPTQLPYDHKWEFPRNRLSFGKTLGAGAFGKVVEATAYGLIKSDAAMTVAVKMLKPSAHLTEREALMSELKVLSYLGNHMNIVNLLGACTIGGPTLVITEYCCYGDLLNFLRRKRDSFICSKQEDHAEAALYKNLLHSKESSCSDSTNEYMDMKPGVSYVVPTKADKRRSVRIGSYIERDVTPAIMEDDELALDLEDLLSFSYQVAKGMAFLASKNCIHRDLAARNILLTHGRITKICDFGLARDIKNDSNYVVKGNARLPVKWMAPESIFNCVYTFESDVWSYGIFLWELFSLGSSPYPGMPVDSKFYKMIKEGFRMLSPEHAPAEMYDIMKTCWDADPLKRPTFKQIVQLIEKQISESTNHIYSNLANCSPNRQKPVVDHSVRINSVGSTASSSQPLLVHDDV
Outline: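 Radiometric profiling against a 278-kinase panel was done with ATP at Km. Half-maximal inhibitory concentrations were then determined for the kinases most inhibited.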

Aurora kinase A [8] = biological target: T1, Aurora kinase A; test: Inhibition of AURKA (unknown origin) transfected in human HCT116 cells after 4 hrs by near infrared imager analysis; format: cell-based, HCT-116
Outline: (§1)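 HCT116 cells transfected with wild-type TTK were arrested with nocodazole (200 ng/mL, 17 h). They were pretreated with MG132 (15 μM, 30 min), then exposed to compound or DMSO for 4 h. Blots were probed for phospho-TTK (Thr12/Ser15), phospho-Aurora A (Thr288)/B (Thr232), TTK and GAPDH. Bands were quantified by near-infrared imaging, and EC50 was fitted.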

[9] = biological target: Aurora kinase B/Inner centromere protein (Homo sapiens, UniProt Q96GD4); test: Inhibition of AURKB/INCENP (unknown origin) transfected in human HCT116 cells after 4 hrs by near infrared imager analysis; format: cell-based, HCT-116; outline: as §1
Sequence of Aurora kinase B/Inner centromere protein (Q96GD4 whole entry, the tested form may be a part): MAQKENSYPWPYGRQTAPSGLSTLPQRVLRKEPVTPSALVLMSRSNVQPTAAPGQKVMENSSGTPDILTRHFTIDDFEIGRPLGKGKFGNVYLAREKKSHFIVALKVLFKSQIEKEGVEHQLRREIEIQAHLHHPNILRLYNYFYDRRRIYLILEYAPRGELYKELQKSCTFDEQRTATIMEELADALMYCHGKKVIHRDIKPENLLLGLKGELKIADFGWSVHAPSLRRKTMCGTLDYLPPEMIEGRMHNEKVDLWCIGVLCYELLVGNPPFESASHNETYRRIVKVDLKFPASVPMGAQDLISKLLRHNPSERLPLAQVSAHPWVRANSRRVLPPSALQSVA
Sequence of Aurora kinase B/Inner centromere protein (Q9NQS7 whole entry, further chain, the tested form may be a part): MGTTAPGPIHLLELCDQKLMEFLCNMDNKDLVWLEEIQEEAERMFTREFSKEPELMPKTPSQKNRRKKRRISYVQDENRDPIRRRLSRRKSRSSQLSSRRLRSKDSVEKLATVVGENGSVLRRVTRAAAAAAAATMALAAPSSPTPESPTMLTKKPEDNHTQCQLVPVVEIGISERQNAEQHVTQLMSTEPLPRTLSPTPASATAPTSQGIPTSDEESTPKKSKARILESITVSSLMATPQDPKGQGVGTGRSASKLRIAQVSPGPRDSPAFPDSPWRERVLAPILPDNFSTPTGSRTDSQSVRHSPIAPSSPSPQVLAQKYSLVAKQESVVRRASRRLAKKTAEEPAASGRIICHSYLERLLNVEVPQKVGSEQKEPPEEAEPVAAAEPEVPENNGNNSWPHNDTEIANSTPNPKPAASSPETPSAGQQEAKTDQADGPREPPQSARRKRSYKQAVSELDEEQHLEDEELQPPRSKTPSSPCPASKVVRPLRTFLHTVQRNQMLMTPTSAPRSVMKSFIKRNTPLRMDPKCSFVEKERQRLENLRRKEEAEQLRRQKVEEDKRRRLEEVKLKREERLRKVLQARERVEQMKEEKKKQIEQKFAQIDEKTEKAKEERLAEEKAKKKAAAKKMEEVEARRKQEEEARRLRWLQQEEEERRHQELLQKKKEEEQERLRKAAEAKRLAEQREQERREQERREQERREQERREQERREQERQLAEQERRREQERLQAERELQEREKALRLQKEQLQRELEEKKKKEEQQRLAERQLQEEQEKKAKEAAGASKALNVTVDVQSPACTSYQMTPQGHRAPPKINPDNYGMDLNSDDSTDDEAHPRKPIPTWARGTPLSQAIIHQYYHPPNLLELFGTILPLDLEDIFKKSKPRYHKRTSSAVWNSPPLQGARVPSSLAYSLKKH

[10] = biological target: T2, Dual specificity protein kinase TTK (Homo sapiens, UniProt P33981); test: Competitive inhibition of amino terminal GST-fused full length human TTK using His6-SUMO-TTK-N as substrate by Lineweaver-Burk plot analysis in presence of ATP; settings: read-out: Ki(app)
T2 sequence (P33981 whole entry): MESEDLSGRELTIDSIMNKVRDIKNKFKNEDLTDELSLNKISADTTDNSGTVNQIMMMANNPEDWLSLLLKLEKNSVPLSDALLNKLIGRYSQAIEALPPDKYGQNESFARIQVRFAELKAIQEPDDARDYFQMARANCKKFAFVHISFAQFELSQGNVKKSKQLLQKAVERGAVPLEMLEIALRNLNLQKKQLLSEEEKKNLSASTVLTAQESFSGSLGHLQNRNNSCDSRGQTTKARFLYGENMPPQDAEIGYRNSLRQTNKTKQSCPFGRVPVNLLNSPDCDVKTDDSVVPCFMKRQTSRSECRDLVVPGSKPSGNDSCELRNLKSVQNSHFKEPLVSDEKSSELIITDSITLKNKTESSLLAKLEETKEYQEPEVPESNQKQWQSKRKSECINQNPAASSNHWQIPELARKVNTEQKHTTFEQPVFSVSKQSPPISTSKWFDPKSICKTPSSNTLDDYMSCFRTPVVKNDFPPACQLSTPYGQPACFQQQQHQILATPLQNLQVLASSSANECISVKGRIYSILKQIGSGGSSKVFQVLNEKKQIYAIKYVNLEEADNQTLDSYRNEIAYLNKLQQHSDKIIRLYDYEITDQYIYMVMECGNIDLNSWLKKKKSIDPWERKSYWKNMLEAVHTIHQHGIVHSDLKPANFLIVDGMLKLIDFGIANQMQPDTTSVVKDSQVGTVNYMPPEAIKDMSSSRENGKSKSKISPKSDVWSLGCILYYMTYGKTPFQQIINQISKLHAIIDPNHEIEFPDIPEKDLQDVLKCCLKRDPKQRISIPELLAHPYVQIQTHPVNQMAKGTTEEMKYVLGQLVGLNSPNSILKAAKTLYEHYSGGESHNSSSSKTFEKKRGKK

MDA-MB-231 = test: Cytotoxicity against human MDA-MB-231 cells after 5 days by sulforhodamine B assay; format: functional; settings: MDA-MB-231, 120 h
Outline: (§2)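 Cancer lines were seeded at 800–6000 cells per well according to growth rate, 24 h before compound overlay. After culture, cells were fixed in situ and stained with sulforhodamine B. GI50 values were derived by curve fitting.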

BT-474 = test: Cytotoxicity against human BT474 cells after 5 days by sulforhodamine B assay; format: functional; settings: BT-474, 120 h; outline: as §2
T47D = test: Cytotoxicity against human T47D cells after 5 days by sulforhodamine B assay; format: functional; settings: 120 h; outline: as §2
[11] = Cytotoxicity against human PC3 cells after 5 days by sulforhodamine B assay; format: functional; settings: PC-3, 120 h; outline: as §2
DU-145 = test: Cytotoxicity against human DU145 cells after 5 days by sulforhodamine B assay; format: functional; settings: DU-145, 120 h; outline: as §2
HCT-116 = test: Induction of chromosome segregation defect in human HCT116 cells assessed as anaphase and telophase cells with lagging chromosomes at 100 nM incubated for 6 hrs post double thymidine block by DAPI staining-based immunofluorescence microscopic analysis (reference value: 19 +/- 2%); format: functional
[12] = Plasma protein binding in dog; format: ADME, cell-free, Canis lupus familiaris; settings: read-out: PPB (converted)
[13] = Plasma protein binding in human; format: ADME, cell-free; settings: read-out: PPB (converted)

O=C(N[C@@H](c1ccccn1)C1CC1)c1ccc2[nH]nc(-c3ccc(N4[C@H]5CC[C@H]4CC(O)C5)cc3)c2c1 (stereo in doubt; 75)
IC50 (Aurora kinase A [1]): 1300 nM | half-life [2]: 46.8 min | AUC(0-inf) [3]: 550 ng·h/mL | bioavailability [4]: 44% | half-life [5]: 72 min | inhibition in vivo at 35 mg/kg [6]: 77% | inhibition in vivo at 30 mg/kg (MDA-MB-468): 98% | IC50 [7]: 490 nM | EC50 (Aurora kinase A [8]): > 6 µM | EC50 [9]: > 6 µM | Ki [10]: 0.7 nM | GI50 (MDA-MB-231): 70 nM | GI50 (BT-474): 15 nM | GI50 (T47D): 20 nM | GI50 [11]: 60 nM | GI50 (DU-145): 17 nM | Activity (HCT-116): 61% | fraction unbound [12]: 0.114 | fraction unbound [13]: 0.022
